According to ChEMBL document CHEMBL1125768, “Peptide derivatives specific for a Plasmodium falciparum proteinase inhibit the human erythrocyte invasion by merozoites” (J Med Chem, 1991):
Square brackets hold non-standard residues; d marks the D form. Peptide text beside a SMILES is read from it. * marks the point of attachment. NH(9-Et-carbazol-3-yl) = CCn1c2ccccc2c2cc(N*)ccc21; X1 = O=C(C(O)C(O)C(O)C(O)CO)*; Boc = CC(C)(C)OC(=O)*; Sar = CNCC(=O)O

Experiments:
Plasmodium falciparum [1] = test: Substrate affinity for Plasmodium falciparum 68 neutral proteinase.; type: functional
How it was run: (§1)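 Pf 68 proteinase purified from FcR-3 schizonts, incubated with peptidyl-AEC substrates (0.5-2.0 mM) in 50 mM Tris-HCl pH 7.4, 30 min at 37 °C. Free AEC extracted into ethyl acetate, fluorescence read at ex 370/em 430 nm. A 10 μg/mL trypsin total-release digest served as reference. Km and rates from Lineweaver-Burk plots; Vrel is the rate relative to S-1.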

Plasmodium falciparum [2] = test: Relative rate of hydrolysis by Plasmodium falciparum 68 neutral proteinase; type: functional; how it was run: as §1
Plasmodium falciparum [3] = test: Inhibitory activity against Plasmodium falciparum 68 neutral proteinase.; type: functional
How it was run: (§2)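 Purified Pf 68 proteinase (FcR-3 schizonts; chromatofocusing then gel filtration; 20 μL extract). Inhibitors at 0.005-1 mM preincubated with 0.19 mM GlcA-Val-Leu-Gly-Lys-AEC in 50 mM Tris-HCl pH 7.4, then 30 min at 37 °C. Released AEC extracted into ethyl acetate, fluorescence read at ex 370/em 430 nm. Enzyme-free control for each inhibitor. I50 read from the activity-versus-concentration plot.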

Plasmodium falciparum [4] = test: Inhibitory activity against Plasmodium falciparum 68 neutral proteinase; type: functional; conditions: read-out: I50; how it was run: as §2
Plasmodium falciparum [5] = test: In vitro inhibition of Plasmodium falciparum 68 neutral proteinase activity by reinvasion of red blood cells; type: functional, organism-based
How it was run: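 Synchronized schizonts (44-48 h) from a 4-h synchronized culture, collected by Plasmagel, added to washed healthy erythrocytes at 5% hematocrit to 4-5% parasitemia, with peptide in complete medium with 5% serum. Incubated 4-6 h in a candle jar. New rings counted on Giemsa smears (5000 RBC). Inhibition = 100 − (R/R0 × 100). IC50 from 6-h runs, 5% initial segmenters, triplicate.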

Plasmodium falciparum [6] = test: Reaction velocity for Plasmodium falciparum 68 neutral proteinase.; type: functional; how it was run: as §1

IC50 (Plasmodium falciparum [4]) [µM]	IC50 (Plasmodium falciparum [5]) [µM]	SMILES	Km (Plasmodium falciparum [1]) [µM]	Vrel (Plasmodium falciparum [2])	Ki (Plasmodium falciparum [3]) [µM]	Vm (Plasmodium falciparum [6]) [uM ml-1]
–	–	CCn1c2ccccc2c2cc(NC(=O)[C@H](CCCCN)NC(=O)CNC(=O)[C@H](CC(C)C)NC(=O)[C@@H](NC(=O)C(O)C(O)C(O)C(O)CO)[C@@H](C)O)ccc21 (some centres not stated) (X1-TLGK-{NH(9-Et-carbazol-3-yl)})	770	74	–	–
–	–	CCn1c2ccccc2c2cc(NC(=O)[C@H](CCCCN)NC(=O)CNC(=O)[C@H](CO)NC(=O)C(O)C(O)C(O)C(O)CO)ccc21 (some centres not stated)	730	140	–	–
–	–	CCn1c2ccccc2c2cc(NC(=O)[C@H](CCCCN)NC(=O)CNC(=O)[C@H](CC(C)C)NC(=O)[C@H](CO)NC(=O)C(O)C(O)C(O)C(O)CO)ccc21 (some centres not stated) (X1-SLGK-{NH(9-Et-carbazol-3-yl)})	1140	17	–	–
–	–	CCn1c2ccccc2c2cc(NC(=O)[C@H](CCCCN)NC(=O)CNC(=O)[C@H](COC(=O)c3ccccc3)NC(=O)C(O)C(O)C(O)C(O)CO)ccc21 (some centres not stated)	> 10000	<3	–	–
–	–	CCn1c2ccccc2c2cc(NC(=O)[C@H](CCCN=C(N)N)NC(=O)CNC(=O)[C@H](CC(C)C)NC(=O)[C@@H](NC(=O)C(O)C(O)C(O)C(O)CO)C(C)C)ccc21 (some centres not stated) (X1-VLGR-{NH(9-Et-carbazol-3-yl)})	400	89	–	–
> 2000	–	CC(C)C[C@H](NC(=O)[C@@H](NC(=O)[C@H](O)[C@@H](O)[C@H](O)[C@H](O)CO)C(C)C)C(=O)NCC(=O)N[C@@H](CCCCN)C(=O)N1CCC[C@H]1C(=O)O	–	–	> 2500	–
–	> 10000	CCNC(=O)CNC(=O)[C@H](CCCN=C(N)N)NC(=O)[C@H](Cc1ccccc1)NC(=O)[C@H](CC(=O)O)NC(C)=O (Ac-DFRG-NHEt)	–	–	> 2500	–
1500	–	CC(C)C[C@H](NC(=O)[C@@H](NC(=O)[C@H](O)[C@@H](O)[C@H](O)[C@H](O)CO)C(C)C)C(=O)NCC(=O)N[C@@H](CCCCN)C(=O)NC(CO)CO	–	–	1460	–
–	–	CCn1c2ccccc2c2cc(NC(=O)[C@H](CCCCN)NC(=O)[C@H](C)NC(=O)[C@H](C)NC(=O)[C@H](C)NC(=O)C(O)C(O)C(O)C(O)CO)ccc21 (some centres not stated) (X1-AAAK-{NH(9-Et-carbazol-3-yl)})	5000	29	–	–
–	–	CCn1c2ccccc2c2cc(NC(=O)[C@H](CCCN=C(N)N)NC(=O)CNC(=O)[C@H](CO)NC(=O)C(O)C(O)C(O)C(O)CO)ccc21 (some centres not stated)	> 10000	<3	–	–
–	–	CCn1c2ccccc2c2cc(NC(=O)[C@H](CCCCN)NC(=O)CNC(=O)[C@H](CC(C)C)NC(=O)[C@@H](NC(=O)C(O)C(O)C(O)C(O)CO)C(C)C)ccc21 (some centres not stated) (X1-VLGK-{NH(9-Et-carbazol-3-yl)})	380	100	–	35
–	–	CCn1c2ccccc2c2cc(NC(=O)[C@H](CCCCN)NC(=O)CN(C)C(=O)[C@H](CC(C)C)NC(=O)[C@@H](NC(=O)C(O)C(O)C(O)C(O)CO)C(C)C)ccc21 (some centres not stated) (X1-VL[Sar]K-{NH(9-Et-carbazol-3-yl)})	1670	80	–	–
2000	–	CC(C)C[C@H](NC(=O)[C@@H](NC(=O)[C@H](O)[C@@H](O)[C@H](O)[C@H](O)CO)C(C)C)C(=O)N(C)CC(=O)N[C@@H](CCCN=C(N)N)C(=O)N(C)CC(=O)O	–	–	2500	–
320	–	CC(C)C[C@H](NC(=O)[C@@H](NC(=O)[C@H](O)[C@@H](O)[C@H](O)[C@H](O)CO)C(C)C)C(=O)NCC(=O)N[C@@H](CCCCN)C(=O)N(C)CC(=O)O	–	–	250	–
–	–	CC[C@H](C)[C@H](NC(=O)C(O)C(O)C(O)C(O)CO)C(=O)N[C@H](C(=O)NCC(=O)N[C@@H](CCCCN)C(=O)Nc1ccc2c(c1)c1ccccc1n2CC)C(C)C (some centres not stated) (X1-IVGK-{NH(9-Et-carbazol-3-yl)})	950	43	–	–
–	–	CCn1c2ccccc2c2cc(NC(=O)[C@H](CCCCN)NC(=O)CNC(=O)[C@H](CC(C)C)NC(=O)[C@@H](NC(=O)OC(C)(C)C)C(C)C)ccc21 (Boc-VLGK-{NH(9-Et-carbazol-3-yl)})	1140	11	–	–
> 2000	> 10000	CCNC(=O)[C@H](C)NC(=O)CNC(=O)[C@H](CC(C)C)NC(=O)[C@@H](NC(=O)[C@H](O)[C@@H](O)[C@H](O)[C@H](O)CO)C(C)C	–	–	> 2500	–
–	–	CCn1c2ccccc2c2cc(NC(=O)[C@H](CCCCN)NC(=O)CNC(=O)[C@@H](NC(=O)[C@@H](NC(=O)C(O)C(O)C(O)C(O)CO)C(C)C)[C@@H](C)O)ccc21 (some centres not stated) (X1-VTGK-{NH(9-Et-carbazol-3-yl)})	1250	26	–	–
–	–	CC[C@H](C)[C@H](NC(=O)C(O)C(O)C(O)C(O)CO)C(=O)N[C@H](CNCC(=O)N[C@@H](CCCN=C(N)N)C(=O)Nc1ccc2c(c1)c1ccccc1n2CC)C(C)C (some centres not stated)	6250	3	–	–
–	–	CCn1c2ccccc2c2cc(NC(=O)[C@H](CCCCN)NC(=O)CNC[C@H](CC(C)C)NC(=O)[C@H](N)C(C)C)ccc21	> 10000	<3	–	–
> 2000	> 10000	CCN(CC)C(=O)[C@H](CCCCN)NC(=O)CNC(=O)[C@H](CC(C)C)NC(=O)[C@@H](NC(=O)[C@H](O)[C@@H](O)[C@H](O)[C@H](O)CO)C(C)C	–	–	> 2500	–
–	–	CCn1c2ccccc2c2cc(NC(=O)[C@H](CCCCN)NC(=O)CNC[C@@H](NC(=O)C(O)C(O)C(O)C(O)CO)C(C)O)ccc21 (some centres not stated)	5600	23	–	–
1000	–	CC(C)C[C@H](NC(=O)[C@@H](NC(=O)[C@H](O)[C@@H](O)[C@H](O)[C@H](O)CO)C(C)C)C(=O)NCC(=O)N[C@@H](CCCN=C(N)N)C(=O)N(C)CC(=O)O	–	–	1220	–
> 2000	> 10000	CC(C)C[C@H](NC(=O)[C@@H](NC(=O)[C@H](O)[C@@H](O)[C@H](O)[C@H](O)CO)C(C)C)C(=O)NCC(=O)N[C@@H](CCCCN)C(=O)O	–	–	> 2500	–
> 2000	–	CCNC(=O)CNC(=O)[C@H](CCCN=C(N)N)NC(=O)[C@@H]1CCCN1C(=O)[C@H](CC(=O)O)NC(=O)OC(C)(C)C (Boc-DPRG-NHEt)	–	–	> 2500	–
470	900	CCNC(=O)[C@H](CCCCN)NC(=O)CNC(=O)[C@H](CC(C)C)NC(=O)[C@@H](NC(=O)[C@H](O)[C@@H](O)[C@H](O)[C@H](O)CO)C(C)C	–	–	480	–
